Measurements taken from ChEMBL document CHEMBL1139764, “Design, synthesis, and structure-activity relationship studies of new phenolic DNA gyrase inhibitors” (2007).
Values after ≈ are worked out from the molar mass of the structure shown. Each block holds one molecule with its values, some of them ahead of it.

Legend:
[1] = test system: Escherichia coli; assay: Inhibition of Escherichia coli D110 DNA gyrase after 30 mins by supercoiling assay
[2] = test system: Streptococcus pyogenes; assay: Antibacterial activity against Streptococcus pyogenes beta-15 by agar dilution method; format: functional
Method in brief: (§1)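 Twofold serial dilutions in Müller–Hinton agar with an inoculum of 10^4 CFU per spot. The read-out is the minimal inhibitory concentration (MIC).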

[3] = test system: Staphylococcus aureus; assay: Antibacterial activity against methicillin and quinolones-resistant Staphylococcus aureus Smith QR54 by twofold agar dilution method; format: functional
Method in brief: (§2)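 MIC read as lowest inhibitory level in twofold serial dilutions in Müller–Hinton agar; each spot inoculated with 10^4 CFU.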

[4] = test system: Staphylococcus aureus; assay: Antibacterial activity against Staphylococcus aureus Smith by twofold agar dilution method; format: functional; method in brief: as §2
[5] = test system: Staphylococcus aureus; assay: Antibacterial activity against novobiocin R144I-resistant Staphylococcus aureus ATCC 25923 by agar dilution method; format: functional; method in brief: as §2
[6] = test system: Staphylococcus aureus; assay: Antibacterial activity against erythromycin, methicillin and trimethoprim-resistant Staphylococcus aureus Smith 744 by twofold agar dilution method; format: functional; method in brief: as §2
[7] = test system: Staphylococcus epidermidis; assay: Antibacterial activity against Staphylococcus epidermidis ATCC 14990 by twofold agar dilution method; format: functional; method in brief: as §1
[8] = test system: Staphylococcus aureus; assay: Antibacterial activity against Staphylococcus aureus ATCC 25923 by twofold agar dilution method; format: functional; method in brief: as §2
[9] = test system: Enterococcus faecium; assay: Antibacterial activity against ampicillin, trimethoprim and vancomycin-resistant Enterococcus faecium vanA E23-8 by twofold agar dilution method; format: functional; method in brief: as §2

- Activity [1]: > 63 µg/mL
SMILES: COc1ccc(N2C(=O)c3c(C)c(OC)cc(O)c3C2c2ccc(CS)o2)cc1 (stereo not drawn)

- Activity [1]: 2 µg/mL
SMILES: COc1cc(O)c2c(c1C)C(=O)N(c1cccnc1)C2

- Activity [1]: 1 µg/mL
SMILES: COc1cc(O)c2c(c1C)C(=O)N(c1ccc(S(N)(=O)=O)cc1)C2

SMILES: COc1cc(O)c2c(c1Br)C(=O)N1c3ccc(C)cc3COC21 (stereo not drawn)
- MIC [2]: 16 µg/mL (≈ 42.5 µM)
- MIC [3]: 8 µg/mL (≈ 21.3 µM)
- MIC [4]: 8 µg/mL (≈ 21.3 µM)
- MIC [5]: 4 µg/mL (≈ 10.6 µM)
- MIC [6]: 8 µg/mL (≈ 21.3 µM)
- MIC [7]: 2 µg/mL (≈ 5.32 µM)
- Activity [1]: 0.25 µg/mL
- MIC [8]: 8 µg/mL (≈ 21.3 µM)
- MIC [9]: > 32 µg/mL

- Activity [1]: 8 µg/mL
SMILES: COc1cc(O)c2c(c1C)C(=O)N(c1cccc(C(=O)O)c1)C2

SMILES: CO[C@@H]1[C@@H](OC(N)=O)[C@@H](O)[C@H](Oc2ccc3c(O)c(NC(=O)c4ccc(O)c(CC=C(C)C)c4)c(=O)oc3c2C)OC1(C)C [NOVOBIOCIN]
- MIC [2]: 2 µg/mL (≈ 3.26 µM)
- MIC [3]: 0.12 µg/mL (≈ 0.196 µM)
- MIC [4]: 0.25 µg/mL (≈ 0.408 µM)
- MIC [5]: 8 µg/mL (≈ 13.1 µM)
- MIC [6]: 0.25 µg/mL (≈ 0.408 µM)
- MIC [7]: 0.12 µg/mL (≈ 0.196 µM)
- Activity [1]: 0.25 µg/mL
- MIC [8]: 0.25 µg/mL (≈ 0.408 µM)
- MIC [9]: 8 µg/mL (≈ 13.1 µM)

- Activity [1]: 63 µg/mL
SMILES: NS(=O)(=O)c1ccc(NCc2cc(Cl)ccc2O)cc1

- Activity [1]: 16 µg/mL
SMILES: Oc1cccc(CNc2ccc(Cl)cc2)c1O

- Activity [1]: 4 µg/mL
SMILES: COc1ccc(N2C(=O)c3c(C)c(OC)cc(O)c3C2Sc2ncc[nH]2)cc1 (stereo not drawn)

- Activity [1]: 8 µg/mL
SMILES: COc1ccc(N2Cc3c(O)cc(OC)c(C)c3C2=O)cc1

SMILES: COc1cc(O)c2c(c1Br)C(=O)N1c3ccccc3COC21 (stereo not drawn)
- MIC [2]: 8 µg/mL (≈ 22.1 µM)
- MIC [3]: 2 µg/mL (≈ 5.52 µM)
- MIC [4]: 2 µg/mL (≈ 5.52 µM)
- MIC [5]: 2 µg/mL (≈ 5.52 µM)
- MIC [6]: 4 µg/mL (≈ 11 µM)
- MIC [7]: > 2 µg/mL
- Activity [1]: 0.5 µg/mL
- MIC [8]: 2 µg/mL (≈ 5.52 µM)
- MIC [9]: > 32 µg/mL

- Activity [1]: > 63 µg/mL
SMILES: COc1ccc(N2C(=O)c3c(C)c(OC)cc(O)c3C2c2[nH]c3ccccc3c2C)cc1 (stereo not drawn)

- Activity [1]: 2 µg/mL
SMILES: COc1cc(O)c2c(c1C)C(=O)N(c1cccc(N)c1)C2

- Activity [1]: > 63 µg/mL
SMILES: COc1ccc(N2C(=O)c3c(C)c(OC)cc(O)c3C2c2ccco2)cc1 (stereo not drawn)

- Activity [1]: 8 µg/mL
SMILES: Oc1ccc(Cl)cc1CNc1cccc(Cl)c1

SMILES: COc1cc(O)c2c(c1C)C(=O)N1c3cc4c(cc3C(=O)CC21)OCO4 (stereo not drawn)
- MIC [2]: > 32 µg/mL
- MIC [4]: > 32 µg/mL
- MIC [7]: 32 µg/mL (≈ 90.6 µM)
- Activity [1]: 1 µg/mL
- MIC [8]: > 32 µg/mL
- MIC [9]: > 32 µg/mL

- Activity [1]: 2 µg/mL
SMILES: N#Cc1ccc(NCc2cc(Cl)ccc2O)cc1

- Activity [1]: 4 µg/mL
SMILES: Oc1ccc(Cl)cc1CNc1cc(Cl)cc(Cl)c1

- Activity [1]: 8 µg/mL
SMILES: COC(=O)c1c(C)c(OC)cc(O)c1CNc1ccc2ncccc2c1

- Activity [1]: 16 µg/mL
SMILES: Oc1ccc(CNc2ccc(Cl)cc2)c(O)c1

- Activity [1]: 63 µg/mL
SMILES: COc1ccc(N2C(=O)c3c(C)c(OC)cc(O)c3C2C(Cl)C(C)=O)cc1 (stereo not drawn)

- Activity [1]: > 63 µg/mL
SMILES: COc1ccc(N2C(=O)c3c(C)c(OC)cc(O)c3C2CC(C)=O)cc1 (stereo not drawn)

SMILES: Oc1ccc(Cl)cc1CNc1ccc(Cl)cc1
- MIC [2]: 16 µg/mL (≈ 59.7 µM)
- MIC [3]: 16 µg/mL (≈ 59.7 µM)
- MIC [4]: 16 µg/mL (≈ 59.7 µM)
- MIC [5]: 16 µg/mL (≈ 59.7 µM)
- MIC [6]: 16 µg/mL (≈ 59.7 µM)
- MIC [7]: 16 µg/mL (≈ 59.7 µM)
- Activity [1]: 5 µg/mL
- MIC [8]: 16 µg/mL (≈ 59.7 µM)
- MIC [9]: 16 µg/mL (≈ 59.7 µM)

- Activity [1]: 36 µg/mL
SMILES: COc1ccc(N2C(=O)c3c(C)c(OC)cc(O)c3C2c2ccc(CC#N)s2)cc1 (stereo not drawn)

- Activity [1]: 31 µg/mL
SMILES: COc1ccc(N2C(=O)c3c(C)c(OC)cc(O)c3C2Sc2ccc(C)cc2)cc1 (stereo not drawn)

- Activity [1]: 2 µg/mL
SMILES: COc1cc(O)c2c(c1C)C(=O)N(c1cccc(CC(=O)O)c1)C2
